Measurements as given in ChEMBL document CHEMBL4152323, “N-(1,3,4-oxadiazol-2-yl)benzamide analogs, bacteriostatic agents against methicillin- and vancomycin-resistant bacteria” (Eur J Med Chem, 2018).
≈ marks a conversion by molar mass, not a printed value. Calls of active or inactive are those of the source. The calls are words filed in the database; no cut-off is given here.

Tests used:
Staphylococcus aureus [1] = assay: Antibacterial activity against Staphylococcus aureus assessed as growth inhibition at 16 ug/ml after 24 hrs; assay type: functional, organism-based
How it was run: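 S. aureus grown in Mueller Hinton Broth to early exponential phase, then exposed to compound (16 μg/mL; DMSO stocks 10 mg/mL) or DMSO in duplicate, 37 °C for 24 h. OD600 read; percent normalized OD600 = (X − media blank)/(DMSO control − media blank) × 100.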

Staphylococcus aureus [2] = assay: Bacteriostatic activity against Staphylococcus aureus ATCC 25923 after 20 hrs by broth microdilution method; assay type: functional; settings: ATCC 25923, 20 h
How it was run: (§1)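 Broth microdilution MIC over 128 to 1 μg/mL, run alongside methicillin, linezolid and vancomycin. MIC taken as the lowest concentration with no visible growth.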

Staphylococcus aureus [3] = assay: Bacteriostatic activity against methicillin-resistant Staphylococcus aureus ATCC 33592 after 20 hrs by broth microdilution method; assay type: functional; settings: ATCC 33592, 20 h; how it was run: as §1
Enterococcus faecalis [4] = assay: Bacteriostatic activity against Enterococcus faecalis ATCC 29212 after 20 hrs by broth microdilution method; assay type: functional; settings: ATCC 29212, 20 h; how it was run: as §1
Enterococcus faecalis [5] = assay: Bacteriostatic activity against vancomycin-resistant Enterococcus faecalis ATCC 51575 after 20 hrs by broth microdilution method; assay type: functional; settings: ATCC 51575, 20 h; how it was run: as §1
Listeria monocytogenes = assay: Bacteriostatic activity against Listeria monocytogenes ATCC 19115 after 20 hrs by broth microdilution method; assay type: functional; settings: ATCC 19115, 20 h
How it was run: (§2)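 MIC by broth microdilution across 128 to 1 μg/mL in 96-well plates, 37 °C for at least 20 h. MIC is the lowest concentration with no visible growth.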

Staphylococcus aureus [6] = assay: Bacteriostatic activity against methicillin-resistant Staphylococcus aureus NRS119 clinical isolate after 20 hrs by broth microdilution method; assay type: functional; settings: NRS119, 20 h; how it was run: as §1
Staphylococcus aureus [7] = assay: Bacteriostatic activity against methicillin-resistant Staphylococcus aureus USA400 NRS123 clinical isolate after 20 hrs by broth microdilution method; assay type: functional; settings: USA400 NRS123, 20 h; how it was run: as §1
Staphylococcus aureus [8] = assay: Bacteriostatic activity against methicillin-resistant Staphylococcus aureus USA300 NRS384 clinical isolate after 20 hrs by broth microdilution method; assay type: functional; settings: USA300 NRS384, 20 h; how it was run: as §1
Staphylococcus aureus [9] = assay: Bacteriostatic activity against methicillin-resistant Staphylococcus aureus USA500 NRS385 clinical isolate after 20 hrs by broth microdilution method; assay type: functional; settings: USA500 NRS385, 20 h; how it was run: as §1
Staphylococcus aureus [10] = assay: Bacteriostatic activity against methicillin-resistant Staphylococcus aureus USA700 NRS386 clinical isolate after 20 hrs by broth microdilution method; assay type: functional; settings: USA700 NRS386, 20 h; how it was run: as §1
Staphylococcus aureus [11] = assay: Bacteriostatic activity against methicillin-resistant Staphylococcus aureus USA800 NRS387 clinical isolate after 20 hrs by broth microdilution method; assay type: functional; settings: USA800 NRS387, 20 h; how it was run: as §1
Staphylococcus aureus [12] = assay: Bacteriostatic activity against vancomycin-intermediate Staphylococcus aureus NRS1 clinical isolate after 20 hrs by broth microdilution method; assay type: functional; settings: NRS1, 20 h; how it was run: as §1
Staphylococcus aureus [13] = assay: Bacteriostatic activity against vancomycin-resistant Staphylococcus aureus VRS12 clinical isolate after 20 hrs by broth microdilution method; assay type: functional; settings: VRS12, 20 h; how it was run: as §1
Enterococcus faecium [14] = assay: Bacteriostatic activity against vancomycin-resistant Enterococcus faecium ATCC 700221 clinical isolate after 20 hrs by broth microdilution method; assay type: functional; settings: ATCC 700221, 20 h
How it was run: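 Broth microdilution MIC over 128 to 1 μg/mL in Brain Heart Infusion broth, 37 °C for at least 20 h. MIC taken as the lowest concentration with no visible growth.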

Staphylococcus aureus [15] = assay: Bactericidal activity against methicillin-resistant Staphylococcus aureus NRS119 clinical isolate preincubated for 20 hrs followed by TSA plating and measured after 18 hrs; assay type: functional
Staphylococcus aureus [16] = assay: Bactericidal activity against methicillin-resistant Staphylococcus aureus USA400 NRS123 clinical isolate preincubated for 20 hrs followed by TSA plating and measured after 18 hrs; assay type: functional
Staphylococcus aureus [17] = assay: Bactericidal activity against methicillin-resistant Staphylococcus aureus USA300 NRS384 clinical isolate preincubated for 20 hrs followed by TSA plating and measured after 18 hrs; assay type: functional
Staphylococcus aureus [18] = assay: Bactericidal activity against methicillin-resistant Staphylococcus aureus USA500 NRS385 clinical isolate preincubated for 20 hrs followed by TSA plating and measured after 18 hrs; assay type: functional
Staphylococcus aureus [19] = assay: Bactericidal activity against methicillin-resistant Staphylococcus aureus USA700 NRS386 clinical isolate preincubated for 20 hrs followed by TSA plating and measured after 18 hrs; assay type: functional
Staphylococcus aureus [20] = assay: Bactericidal activity against methicillin-resistant Staphylococcus aureus USA800 NRS387 clinical isolate preincubated for 20 hrs followed by TSA plating and measured after 18 hrs; assay type: functional
Staphylococcus aureus [21] = assay: Bactericidal activity against vancomycin-intermediate Staphylococcus aureus NRS1 clinical isolate preincubated for 20 hrs followed by TSA plating and measured after 18 hrs; assay type: functional
Staphylococcus aureus [22] = assay: Bactericidal activity against vancomycin-resistant Staphylococcus aureus VRS12 clinical isolate preincubated for 20 hrs followed by TSA plating and measured after 18 hrs; assay type: functional
Enterococcus faecium [23] = assay: Bactericidal activity against vancomycin-resistant Enterococcus faecium ATCC 700221 clinical isolate preincubated for 20 hrs followed by TSA plating and measured after 18 hrs; assay type: functional
How it was run: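 MBC: 4 μL from wells with no growth in the MIC plate (Brain Heart Infusion broth, 37 °C, at least 20 h) spotted onto Tryptic Soy Agar. Read after at least 18 h at 37 °C.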

Staphylococcus aureus [24] = assay: Potency index, ratio of methicillin MIC to test compound MIC for methicillin-resistant Staphylococcus aureus ATCC 33592; assay type: functional
Staphylococcus aureus [25] = assay: Antibacterial activity against methicillin-resistant Staphylococcus aureus USA300 at 12 ug/ml preincubated for 24 hrs followed by agar plating and measured after 18 to 20 hrs by time-kill assay relative to control; assay type: functional
Acinetobacter baumannii = assay: Bacteriostatic activity against Acinetobacter baumannii ATCC 19606 after 20 hrs by broth microdilution method; assay type: functional; settings: ATCC 19606 = CIP 70.34 = JCM 6841, 20 h; how it was run: as §2
Klebsiella pneumoniae = assay: Bacteriostatic activity against Klebsiella pneumoniae BAA 1706 after 20 hrs by broth microdilution method; assay type: functional; settings: BAA 1706, 20 h; how it was run: as §2
Pseudomonas aeruginosa = assay: Bacteriostatic activity against Pseudomonas aeruginosa ATCC 15442 after 20 hrs by broth microdilution method; assay type: functional; settings: ATCC 15442, 20 h; how it was run: as §2
Escherichia coli [26] = assay: Bacteriostatic activity against Escherichia coli BW25113 after 20 hrs by broth microdilution method; assay type: functional; settings: BW25113, 20 h; how it was run: as §2
Escherichia coli [27] = assay: Bacteriostatic activity against AcrAB-tolC deficient Escherichia coli JW5503-1 after 20 hrs by broth microdilution method; assay type: functional; settings: JW5503-1, 20 h; how it was run: as §2
Staphylococcus aureus [28] = assay: Ratio of MIC for methicillin-resistant Staphylococcus aureus USA400 NRS123 measured after 10th to 14th passage to MIC for methicillin-resistant Staphylococcus aureus USA400 NRS123 measured prior 10th to 14th passage; assay type: functional
How it was run: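 MRSA USA400 (NRS123) passaged serially, once a day, over 14 passages in two weeks. Broth microdilution MIC of test agent and ciprofloxacin measured after each passage. A four-fold MIC shift taken as resistance.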

[29] = Ratio of non toxic concentration for mouse J774 cells to MIC for methicillin-resistant Staphylococcus aureus ATCC 33592; assay type: toxicity
[30] = Ratio of non toxic concentration for human Caco2 cells to MIC for methicillin-resistant Staphylococcus aureus ATCC 33592; assay type: toxicity; settings: Caco-2 cells
Staphylococcus aureus [31] = assay: Antibacterial activity against methicillin-resistant Staphylococcus aureus USA300 in BALB/c mouse wound infection model assessed as reduction in bacterial burden in wound at 2% administered topically bid for 5 days relative to control; assay type: functional; set-up: scale not given: the % may be the effect or the level left
How it was run: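 Female BALB/c mice, eight weeks old, n = 5 per group, injected intradermally with 40 μL of 1.32×10^9 CFU/mL MRSA USA300. Once an abscess or open wound formed, it was treated topically twice daily for five days with 2% agent in petroleum jelly, with vehicle as control. Wound tissue excised 12 h after the last dose, homogenized in PBS, diluted and plated on mannitol salt agar for 16 h or more at 37 °C. CFU reduction calculated against vehicle.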

J774 = assay: Cytotoxicity against mouse J774 cells assessed as decrease in cell viability up to 128 ug/ml after 24 hrs by MTS assay; assay type: cell-based; settings: j774, 24 h
Caco-2 = assay: Cytotoxicity against human Caco2 cells assessed as decrease in cell viability up to 128 ug/ml after 24 hrs by MTS assay; assay type: cell-based; settings: caco-2, 24 h
How it was run: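 Caco-2 cells were grown in DMEM with 20% FBS, 1X non-essential amino acids and penicillin-streptomycin at 37 °C, 5% CO2. Viability is % of DMSO-treated cells.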

Enterococcus faecalis [32] = assay: Potency index, ratio of vancomycin MIC to test compound MIC for vancomycin-resistant Enterococcus faecalis ATCC 51575
Staphylococcus aureus [33] = assay: Bacteriostatic activity against methicillin-resistant Staphylococcus aureus USA400 NRS123 measured over 14 days by broth microdilution method
Staphylococcus aureus [34] = assay: Antibacterial activity against methicillin-resistant Staphylococcus aureus USA300 at 6 ug/ml preincubated up to12 hrs followed by agar plating and measured after 18 to 20 hrs by time-kill assay; assay type: functional, organism-based

Structure (SMILES)	MIC (Staphylococcus aureus [2])	MIC (Staphylococcus aureus [3])	MIC (Enterococcus faecalis [4])	MIC (Enterococcus faecalis [5])	MIC (Listeria monocytogenes)	MIC (Staphylococcus aureus [6])	MIC (Staphylococcus aureus [7])	MIC (Staphylococcus aureus [8])	MIC (Staphylococcus aureus [9])	MIC (Staphylococcus aureus [10])	MIC (Staphylococcus aureus [13])	MIC (Enterococcus faecium [14])	MBC (Staphylococcus aureus [15])	MBC (Staphylococcus aureus [16])	MBC (Staphylococcus aureus [17])	MBC (Staphylococcus aureus [18])	MBC (Staphylococcus aureus [19])	MBC (Staphylococcus aureus [20])	MBC (Staphylococcus aureus [21])	MBC (Staphylococcus aureus [22])	also measured
C[C@@H]1C[C@H](C)CN(S(=O)(=O)c2ccc(C(=O)Nc3nnc(-c4cccs4)o3)cc2)C1 (mixture of isomers)	2 to 4 mg/L	2 to 4 mg/L	4 mg/L	4 mg/L	4 mg/L	2 mg/L	2 mg/L	2 mg/L	2 mg/L	2 mg/L	2 mg/L	2 mg/L	> 128 mg/L	> 128 mg/L	> 128 mg/L	> 128 mg/L	> 128 mg/L	> 128 mg/L	> 128 mg/L	> 128 mg/L	growth inhibition (GI) (Staphylococcus aureus [1]): Active; MIC (Staphylococcus aureus [11]): 2 mg/L; MIC (Staphylococcus aureus [12]): 2 mg/L; MBC (Enterococcus faecium [23]): 128 mg/L; Ratio (Staphylococcus aureus [24]): > 64; Activity (Staphylococcus aureus [25]): 2.01 deltalog10CFU/ml; MIC (Acinetobacter baumannii): 128 mg/L; MIC (Klebsiella pneumoniae): > 128 mg/L; MIC (Pseudomonas aeruginosa): > 128 mg/L; MIC (Escherichia coli [26]): > 128 mg/L; MIC (Escherichia coli [27]): 2 mg/L; Ratio (Staphylococcus aureus [28]): 1; selectivity ratio [29]: 63; selectivity ratio [30]: 63; Activity (Staphylococcus aureus [31]): 72.41%; Activity (J774): Non-Toxic; Activity (Caco-2): Non-Toxic; Ratio (Enterococcus faecalis [32]): >32; Activity (Staphylococcus aureus [33]): Active
CN[C@H](CC(C)C)C(=O)N[C@H]1C(=O)N[C@@H](CC(N)=O)C(=O)N[C@H]2C(=O)N[C@H]3C(=O)N[C@H](C(=O)N[C@H](C(=O)O)c4cc(O)cc(O)c4-c4cc3ccc4O)[C@H](O)c3ccc(c(Cl)c3)Oc3cc2cc(c3O[C@@H]2O[C@H](CO)[C@@H](O)[C@H](O)[C@H]2O[C@H]2C[C@](C)(N)[C@H](O)[C@H](C)O2)Oc2ccc(cc2Cl)[C@H]1O [VANCOMYCIN]	1 to 2 mg/L (≈ 0.69 to 1.38 µM)	1 to 2 mg/L (≈ 0.69 to 1.38 µM)	2 mg/L (≈ 1.38 µM)	> 128 mg/L	1 mg/L (≈ 0.69 µM)	≤ 1 mg/L	≤ 1 mg/L	≤ 1 mg/L	≤ 1 mg/L	≤ 1 mg/L	> 128 mg/L	> 128 mg/L	≤ 1 mg/L	≤ 1 mg/L	≤ 1 mg/L	2 mg/L (≈ 1.38 µM)	≤ 1 mg/L	2 mg/L (≈ 1.38 µM)	4 mg/L (≈ 2.76 µM)	> 128 mg/L	MBC (Enterococcus faecium [23]): > 128 mg/L; Activity (Staphylococcus aureus [34]): Active
